Measurements reported in ChEMBL document CHEMBL3286344, “Bromopyrrole alkaloids isolated from the Patagonian bryozoan Aspidostoma giganteum” (J Nat Prod, 2014).

Assay: Cytotoxicity against human 786-O cells assessed as growth inhibition by MTS assay
Format: functional, cell-based
Settings: 786-0; call rule not given here
Outline: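 Cells seeded at 2 × 10³/well in complete medium; after 24 h, serial doses 0.05−100 μM or DMSO vehicle in medium with 2% FBS for 3 days, medium with fresh compound replaced every 2 days. Viability by MTS reduction to formazan, read as 492/620 nm absorbance ratio; IC50 derived. Cells checked mycoplasma-free by Hoechst method.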

SMILES | IC50
O=C(NC[C@@H](O)c1cc(Br)c(O)c(Br)c1)c1[nH]cc(Br)c1Br | Not Active
O=C(NC[C@@H](O)c1cc(Br)c(O)c(Br)c1)c1cc(Br)c(Br)[nH]1 | Not Active
O=C(NC[C@@H](O)c1cc(Br)c(O)c(Br)c1)c1[nH]c(Br)c(Br)c1Br | Not Active
O=C1N[C@H](O)[C@H](c2c(Br)[nH]c3ccc(Br)cc23)n2c(Br)c(Br)c(Br)c21 | Not Active
O=c1c2c(Br)c(Br)cn2c(-c2cc(Br)c(O)c(Br)c2)cn1-n1cc(-c2cc(Br)c(O)c(Br)c2)n2c(Br)c(Br)cc2c1=O | Not Active
CCO[C@H](CNC(=O)c1[nH]c(Br)c(Br)c1Br)c1cc(Br)c(O)c(Br)c1 | Not Active

Same assay, conditions: Homo sapiens, 786-0; read-out: IC50

SMILES | IC50
COc1ccc(C(=O)C(NC(=O)c2cc(Br)c(Br)[nH]2)OC)cc1Br (stereo unspecified) | 100 µM
CO[C@H]1NC(=O)c2c(Br)c(Br)c(Br)n2[C@H]1c1c(Br)[nH]c2ccc(Br)cc12 | 7.8 µM
O=c1[nH]cc(-c2c(Br)[nH]c3ccc(Br)cc23)n2c(Br)c(Br)c(Br)c12 | 27 µM
O=C(NCCc1c(Br)[nH]c2cc(Br)cc(O)c12)c1cc(Br)c(Br)[nH]1 | 15.1 µM
COc1cccc2c1C(=O)c1c(O)c3c(c(O)c1C2=O)C[C@@](O)(C(=O)CO)C[C@@H]3O[C@H]1C[C@H](N)[C@H](O)[C@H](C)O1 [DOXORUBICIN] | 0.13 µM
